Consider twelve molecules from ChEMBL document CHEMBL1287776, “Synthesis and biological evaluations of P4-benzoxaborole-substituted macrocyclic inhibitors of HCV NS3 protease” (Bioorg Med Chem Lett, 2010).

Data set [1] can be described thus: Inhibition of HCV 1a NS3/4A protease by FRET assay. Also noted: species or system Hepatitis C virus subtype 1a. The essentials: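 FRET assay with the genotype 1a NS3/4A protease domain and a fluorogenic peptide substrate. Buffer is 50 mM HEPES, 20% sucrose, 5 mM DTT and 0.05% NP-40. Initial rates are read at ex 490/em 520 nm. IC50 values are means of duplicate or triplicate experiments.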

Data set [2] deals with Hepatitis C virus. In words: Antiviral activity against HCV 1b infected in human Huh-7 cells after 48hrs by luciferase assay. To be noted: genotype 1b, Huh-7, 48 h. The class given is functional, organism-based, Hepacivirus hominis. The procedure, abridged:
(§1)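 Subgenomic (NS3-NS5B) luciferase replicon cells for genotype 1a or 1b. The 1b ET line is stably transfected with a firefly luciferase-ubiquitin-neo replicon carrying cell culture adaptive mutations. Cells are seeded at 5 × 10³/well onto compounds in 1% DMSO final. Luciferase is read after 48 h. EC50 comes from an 11-point, 3-fold dilution curve, as % inhibition versus no-compound control, with a four-parameter logistic fit.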

Data set [3] relates to Hepatitis C virus. In words: Antiviral activity against HCV 1a infected in human Huh-7 cells after 48hrs by luciferase assay. The class given is functional, organism-based, Hepacivirus hominis. To be noted: subtype 1a, Huh-7, 48 h. The essentials: as §1
A short description of data set [4]: (§2) Oral bioavailability in rat. Type of data set: ADME, organism-based. As to conditions: in vivo. The procedure, abridged:
(§3)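 Rat pharmacokinetics with blood drawn from both the jugular and portal veins after oral dosing, with IV dosing as reference. Absorption is calculated from portal vein drug levels. Oral bioavailability is calculated from jugular vein levels, each compared with levels after IV administration.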

For data set [5], the species on record is Rattus norvegicus. In words: Metabolic absorption in rat. Type of data set: ADME, organism-based. To be noted: in vivo. The procedure, abridged: as §3
Data set [6] has as its system Rattus norvegicus. The data set is described as §2. The class given is ADME, organism-based. As to conditions: in vivo, BLD = below limit of detection. The procedure, abridged: as §3

In the case of `O=C(N[C@H]1CCCCC/C=C\[C@@H]2C[C@@]2(C(=O)NS(=O)(=O)C2CC2)NC(=O)C2C[C@@H](OC(=O)N3Cc4cccc(F)c4C3)CN2C1=O)Oc1ccc2c(c1)B(O)OC2` (some centres undefined), half-maximal inhibition in data set [1] (IC50) was put at 1.6 nM. Moreover, the EC50 (as a rule, the concentration needed to bring the measured effect to its halfway point) in data set [2] stood at 15 nM; in data set [3], 661 nM.
Turning to `O=C(NCc1ccc2c(c1)B(O)OC2)N[C@H]1CCCCC/C=C\[C@@H]2C[C@@]2(C(=O)NS(=O)(=O)C2CC2)NC(=O)C2C[C@@H](OC(=O)N3Cc4cccc(F)c4C3)CN2C1=O` (some centres undefined), in data set [4], the bioavailability – broadly, dose-corrected exposure relative to a reference, in per cent – is 0.7%. Moreover, the 50% inhibitory concentration (IC50) (as a rule, the concentration that inhibits the measured activity by half) in data set [1] was determined as 0.4 nM. Moreover, the figures for the concentration giving a half-maximal response (EC50) in data set [2] and in data set [3] were 0.9 nM and 160 nM, respectively. For the same molecule, the Activity in data set [5] was determined as 0.6%.
As to `COc1ccc2c(O[C@@H]3CC4C(=O)N[C@]5(C(=O)NS(=O)(=O)C6CC6)C[C@H]5/C=C\CCCCC[C@H](NC(=O)NCc5ccc6c(c5)B(O)OC6)C(=O)N4C3)cc(-c3nc(C(C)C)cs3)nc2c1C` (some centres undefined), in data set [6], the F entry is recorded as “BLD”. The molecule further returned an IC50 in data set [1] of 4.1 nM. Also, the EC50 worked out at 0.5 nM in data set [2] and 4.2 nM in data set [3]. Moreover, the Activity entry in data set [5] (BLD = below limit of detection) is “BLD”.
Turning to `COc1cnc(O[C@@H]2CC3C(=O)N[C@]4(C(=O)NS(=O)(=O)C5CC5)C[C@H]4/C=C\CCCCC[C@H](NC(=O)NCc4ccc5c(c4)B(O)OC5)C(=O)N3C2)c2cc(Cl)ccc12` (some centres undefined), the IC50 in data set [1] amounted to 0.4 nM. Moreover, the EC50 in data set [2] is 3.9 nM; in data set [3], 50.1 nM.
The molecule `CC(C)(C)OC(=O)N[C@H]1CCCCC/C=C\[C@@H]2C[C@@]2(C(=O)NS(=O)(=O)C2CC2)NC(=O)[C@@H]2C[C@@H](OC(=O)N3Cc4cccc(F)c4C3)CN2C1=O` [DANOPREVIR] came in with a bioavailability in data set [4] of 20%. In data set [1], this molecule displayed a half-maximal inhibitory concentration (IC50) of 0.4 nM. In addition, the figures for the EC50 in data set [2] and in data set [3] were 1.1 nM and 1 nM, respectively. The molecule further registered an Activity in data set [5] of 17.4%.
As to `COc1ccc2c(O[C@@H]3CC4C(=O)N[C@]5(C(=O)NS(=O)(=O)C6CC6)C[C@H]5/C=C\CCCCC[C@H](NC(=O)Nc5ccc6c(c5)B(O)OC6)C(=O)N4C3)cc(-c3nc(C(C)C)cs3)nc2c1C` (some centres undefined), the 50% inhibitory concentration (IC50) in data set [1] was found to be 5.6 nM. Moreover, the concentration for a half-maximal effect (EC50) in data set [2] was found to be 1.2 nM; in data set [3], 12.5 nM.
As to `O=C(Nc1ccc2c(c1)B(O)OC2)N[C@H]1CCCCC/C=C\[C@@H]2C[C@@]2(C(=O)NS(=O)(=O)C2CC2)NC(=O)C2C[C@@H](OC(=O)N3Cc4cccc(F)c4C3)CN2C1=O` (some centres undefined), the bioavailability in data set [4] was 0.5%. The concentration for half-maximal inhibition (IC50) in data set [1] came to 0.4 nM. Moreover, the results for the EC50 in data set [2] and in data set [3] were 3.7 nM and 159 nM, respectively. Besides, the Activity in data set [5] was found to be 0.9%.
With `COc1cnc(O[C@@H]2CC3C(=O)N[C@]4(C(=O)NS(=O)(=O)C5CC5)C[C@H]4/C=C\CCCCC[C@H](NC(=O)Nc4ccc5c(c4)B(O)OC5)C(=O)N3C2)c2cc(Cl)ccc12` (some centres undefined), half-maximal inhibition in data set [1] (IC50) required 0.6 nM. The EC50 in data set [2] was 3.9 nM; in data set [3], 60.3 nM.
In data set [1], `O=C(N[C@H]1CCCCC/C=C\[C@@H]2C[C@@]2(C(=O)NS(=O)(=O)C2CC2)NC(=O)C2C[C@@H](OC(=O)N3Cc4cccc(F)c4C3)CN2C1=O)Oc1ccc2c(c1)COB2O` (some centres undefined) returned an IC50 of 2.4 nM. In addition, the values for the EC50 in data set [2] and in data set [3] were 172 nM and 3550 nM, respectively.
In data set [1], `O=C(Nc1cc2c(cc1F)COB2O)N[C@H]1CCCCC/C=C\[C@@H]2C[C@@]2(C(=O)NS(=O)(=O)C2CC2)NC(=O)C2C[C@@H](OC(=O)N3Cc4cccc(F)c4C3)CN2C1=O` (some centres undefined) showed an IC50 of under 0.2 nM. Further, the EC50 in data set [2] was determined as 1.5 nM; in data set [3] it was 35 nM.
The like results for `CC1OB(O)c2cc(NC(=O)N[C@H]3CCCCC/C=C\[C@@H]4C[C@@]4(C(=O)NS(=O)(=O)C4CC4)NC(=O)C4C[C@@H](OC(=O)N5Cc6cccc(F)c6C5)CN4C3=O)c(F)cc21` (some centres undefined) were, in that order, 0.4 nM, 1.2 nM and 20 nM.
The like results for `COc1ccc2c(O[C@@H]3C[C@H]4C(=O)N[C@]5(C(=O)NS(=O)(=O)C6CC6)C[C@H]5/C=C\CCCCN(C)C(=O)[C@@H]4C3)cc(-c3nc(C(C)C)cs3)nc2c1C` [SIMEPREVIR] were, in that order, 10 nM, 1.4 nM and 2.3 nM.
